The source made the active and inactive calls. The calls are words filed in the database; no cut-off is given here.
Columns and labels:
Mus musculus [1] = experiment: Anticonvulsant activity in CF-1 mouse model of maximal electroshock-induced seizure assessed as suppression of tonic hind limb extension at 30 mg/kg, ip measured at 0.5 hrs post dose; format: functional, organism-based
Summary of the method: (§1)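 Mice dosed i.p. and given maximal electroshock at 50 mA. Read-out is protection, reported as number protected / number tested at 0.25, 0.5, 1 and 4 h after dosing.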

[2] = Neurotoxicity in CF-1 mouse at 30 mg/kg, ip measured after 0.5 hrs by rotarod test; format: toxicity, organism-based; settings: in vivo
Summary of the method: (§2)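 Mice dosed i.p. were placed on a 1 in. knurled rod turning at 6 rpm. Toxicity was scored as failure to keep balance for at least 1 min, i.e. falling off three or more times. Results are reported as animals showing toxicity / animals tested at each time point.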

Mus musculus [3] = experiment: Anticonvulsant activity in CF-1 mouse model of subcutaneous pentylenetetrazole-induced seizure assessed as reduction in convulsions at 300 mg/kg, ip measured at 4 hrs post dose; format: functional, organism-based
Summary of the method: (§3)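 Mice dosed i.p., then given pentylenetetrazole 85 mg/kg in 0.9% NaCl s.c. into the posterior midline of the neck. Seizures watched for at least 30 min. Scored as protected / tested at 0.5 and 4 h.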

Mus musculus [4] = experiment: Anticonvulsant activity in CF-1 mouse model of subcutaneous pentylenetetrazole-induced seizure assessed as reduction in convulsions at 30 mg/kg, ip measured at 4 hrs post dose; format: functional, organism-based; summary of the method: as §3
Mus musculus [5] = experiment: Anticonvulsant activity in CF-1 mouse model of maximal electroshock-induced seizure assessed as suppression of tonic hind limb extension at 100 mg/kg, ip measured at 4 hrs post dose; format: functional, organism-based; summary of the method: as §1
Salmonella typhimurium [6] = experiment: Antimutagenic activity against Salmonella typhimurium TA1535 assessed as inhibition of NaN3-induced mutation at 50 ug/plate preincubated for 30 mins followed by top agar addition and measured after 48 hrs in presence of liver S9 fraction by Ames test relative to control; format: organism-based; settings: salmonella enterica subsp. enterica serovar typhimurium, s9, 48 h
Mus musculus [7] = experiment: Anticonvulsant activity in CF-1 mouse model of maximal electroshock-induced seizure assessed as suppression of tonic hind limb extension at 100 mg/kg, ip measured at 0.5 hrs post dose; format: functional, organism-based; summary of the method: as §1
[8] = Neurotoxicity in CF-1 mouse at 100 mg/kg, ip measured after 1 hr by rotarod test; format: toxicity, organism-based; settings: in vivo; summary of the method: as §2
Mus musculus [9] = experiment: Anticonvulsant activity in CF-1 mouse model of subcutaneous pentylenetetrazole-induced seizure assessed as reduction in convulsions at 30 mg/kg, ip measured at 0.5 hrs post dose; format: functional, organism-based; summary of the method: as §3
[10] = Neurotoxicity in CF-1 mouse at 100 mg/kg, ip measured after 4 hrs by rotarod test; format: toxicity, organism-based; settings: in vivo; summary of the method: as §2
[11] = Neurotoxicity in CF-1 mouse at 100 mg/kg, ip measured after 0.5 hrs by rotarod test; format: toxicity, organism-based; settings: in vivo; summary of the method: as §2
Mus musculus [12] = experiment: Anticonvulsant activity in CF-1 mouse model of maximal electroshock-induced seizure assessed as suppression of tonic hind limb extension at 30 mg/kg, ip measured at 4 hrs post dose; format: functional, organism-based; summary of the method: as §1
Mus musculus [13] = experiment: Anticonvulsant activity in CF-1 mouse model of maximal electroshock-induced seizure assessed as suppression of tonic hind limb extension at 300 mg/kg, ip measured at 4 hrs post dose; format: functional, organism-based; summary of the method: as §1
Salmonella typhimurium [14] = experiment: Antimutagenic activity against Salmonella typhimurium TA1535 assessed as inhibition of NaN3-induced mutation at 500 ug/plate preincubated for 30 mins followed by top agar addition and measured after 48 hrs in presence of liver S9 fraction by Ames test relative to control; format: organism-based; settings: salmonella enterica subsp. enterica serovar typhimurium, s9, 48 h
[15] = Neurotoxicity in CF-1 mouse at 30 mg/kg, ip measured after 4 hrs by rotarod test; format: toxicity, organism-based; settings: in vivo; summary of the method: as §2
Mus musculus [16] = experiment: Anticonvulsant activity in CF-1 mouse model of subcutaneous pentylenetetrazole-induced seizure assessed as reduction in convulsions at 100 mg/kg, ip measured at 4 hrs post dose; format: functional, organism-based; summary of the method: as §3
Mus musculus [17] = experiment: Anticonvulsant activity in CF-1 mouse model of maximal electroshock-induced seizure assessed as suppression of tonic hind limb extension at 300 mg/kg, ip measured at 0.5 hrs post dose; format: functional, organism-based; summary of the method: as §1
Salmonella typhimurium [18] = experiment: Antimutagenic activity against Salmonella typhimurium TA100 assessed as inhibition of NaN3-induced mutation at 250 ug/plate preincubated for 30 mins followed by top agar addition and measured after 48 hrs in presence of liver S9 fraction by Ames test relative to control; format: organism-based; settings: salmonella enterica subsp. enterica serovar typhimurium, s9, 48 h
Salmonella typhimurium [19] = experiment: Antimutagenic activity against Salmonella typhimurium TA1535 assessed as inhibition of NaN3-induced mutation at 100 ug/plate preincubated for 30 mins followed by top agar addition and measured after 48 hrs in presence of liver S9 fraction by Ames test relative to control; format: organism-based; settings: salmonella enterica subsp. enterica serovar typhimurium, s9, 48 h
[20] = Mutagenicity in Salmonella typhimurium TA1535 assessed as mutagenicity index at 50 to 500 ug/plate preincubated for 30 mins followed by top agar addition and measured after 48 hrs in absence of liver S9 fraction by Ames test; format: toxicity; settings: salmonella enterica subsp. enterica serovar typhimurium, s9, 48 h
Summary of the method: (§4)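 Ames plate incorporation in S. typhimurium TA100 or TA1535, with or without S9. Overnight culture, compound in DMSO (50–500 µg per plate) and buffer or S9 mix preincubated 30 min at 37 °C, then top agar on glucose minimal agar. Incubated 48 h at 37 °C, revertants counted in triplicate. Vehicle negative control; NaN3 (−S9) and 2AA (+S9) positive controls. MI = revertants with compound / negative-control revertants; MI ≥ 2 with dose-response counts as positive.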

[21] = Mutagenicity in Salmonella typhimurium TA100 assessed as mutagenicity index at 50 to 500 ug/plate preincubated for 30 mins followed by top agar addition and measured after 48 hrs in presence of liver S9 fraction by Ames test; format: toxicity, subcellular; settings: salmonella enterica subsp. enterica serovar typhimurium, s9, 48 h; summary of the method: as §4
Mus musculus [22] = experiment: Anticonvulsant activity in CF-1 mouse model of maximal electroshock-induced seizure assessed as suppression of tonic hind limb extension at 100 mg/kg, ip measured at 1 hr post dose; format: functional, organism-based; summary of the method: as §1
Mus musculus [23] = experiment: Anticonvulsant activity in CF-1 mouse model of subcutaneous pentylenetetrazole-induced seizure assessed as reduction in convulsions at 300 mg/kg, ip measured at 0.5 hrs post dose; format: functional, organism-based; summary of the method: as §3
Salmonella typhimurium [24] = experiment: Antimutagenic activity against Salmonella typhimurium TA100 assessed as inhibition of NaN3-induced mutation at 500 ug/plate preincubated for 30 mins followed by top agar addition and measured after 48 hrs in presence of liver S9 fraction by Ames test relative to control; format: organism-based; settings: salmonella enterica subsp. enterica serovar typhimurium, s9, 48 h
Salmonella typhimurium [25] = experiment: Antimutagenic activity against Salmonella typhimurium TA1535 assessed as inhibition of NaN3-induced mutation at 250 ug/plate preincubated for 30 mins followed by top agar addition and measured after 48 hrs in presence of liver S9 fraction by Ames test relative to control; format: organism-based; settings: salmonella enterica subsp. enterica serovar typhimurium, s9, 48 h
[26] = Mutagenicity in Salmonella typhimurium TA1535 assessed as mutagenicity index at 50 to 500 ug/plate preincubated for 30 mins followed by top agar addition and measured after 48 hrs in presence of liver S9 fraction by Ames test; format: toxicity, subcellular; settings: salmonella enterica subsp. enterica serovar typhimurium, s9, 48 h; summary of the method: as §4
Salmonella typhimurium [27] = experiment: Antimutagenic activity against Salmonella typhimurium TA100 assessed as inhibition of NaN3-induced mutation at 100 ug/plate preincubated for 30 mins followed by top agar addition and measured after 48 hrs in presence of liver S9 fraction by Ames test relative to control; format: organism-based; settings: salmonella enterica subsp. enterica serovar typhimurium, s9, 48 h
Salmonella typhimurium [28] = experiment: Antimutagenic activity against Salmonella typhimurium TA100 assessed as inhibition of NaN3-induced mutation at 50 ug/plate preincubated for 30 mins followed by top agar addition and measured after 48 hrs in presence of liver S9 fraction by Ames test relative to control; format: organism-based; settings: salmonella enterica subsp. enterica serovar typhimurium, s9, 48 h
Mus musculus [29] = experiment: Anticonvulsant activity in CF-1 mouse model of subcutaneous pentylenetetrazole-induced seizure assessed as reduction in convulsions at 100 mg/kg, ip measured at 0.5 hrs post dose; format: functional, organism-based; summary of the method: as §3
[30] = Neurotoxicity in CF-1 mouse at 300 mg/kg, ip measured after 0.5 hrs by rotarod test; format: toxicity, organism-based; settings: in vivo; summary of the method: as §2
[31] = Neurotoxicity in CF-1 mouse at 300 mg/kg, ip measured after 4 hrs by rotarod test; format: toxicity, organism-based; settings: in vivo; summary of the method: as §2
[32] = Mutagenicity in Salmonella typhimurium TA100 assessed as mutagenicity index at 50 to 500 ug/plate preincubated for 30 mins followed by top agar addition and measured after 48 hrs in absence of liver S9 fraction by Ames test; format: toxicity; settings: salmonella enterica subsp. enterica serovar typhimurium, s9, 48 h; summary of the method: as §4
Rattus norvegicus [33] = experiment: Anticonvulsant activity in Sprague-Dawley rat model of maximal electroshock-induced seizure assessed as suppression of tonic hind limb extension at 30 mg/kg, po measured at 2 hrs post dose; format: functional, organism-based
Summary of the method: (§5)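 Rats given 30 mg/kg p.o. and tested by maximal electroshock at 150 mA. Scored as number protected / number tested (4 per group) at 0.25, 0.5, 1, 2 and 4 h after dosing.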

[34] = Neurotoxicity in Sprague-Dawley rat at 30 mg/kg, po measured after 1 hr by rotarod test; format: toxicity, organism-based; settings: in vivo
Summary of the method: (§6)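 Rat neurotoxicity after i.p. or p.o. dosing was scored as animals impaired / animals tested at each time point. For p.o. dosing, TD50 was obtained by probit analysis.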

[35] = Neurotoxicity in Sprague-Dawley rat at 30 mg/kg, po measured after 2 hrs by rotarod test; format: toxicity, organism-based; settings: in vivo; summary of the method: as §6
[36] = Neurotoxicity in Sprague-Dawley rat at 30 mg/kg, po measured after 0.25 hrs by rotarod test; format: toxicity, organism-based; settings: in vivo; summary of the method: as §6
[37] = Neurotoxicity in Sprague-Dawley rat at 30 mg/kg, po measured after 4 hrs by rotarod test; format: toxicity, organism-based; settings: in vivo; summary of the method: as §6
[38] = Neurotoxicity in Sprague-Dawley rat at 30 mg/kg, po measured after 0.5 hrs by rotarod test; format: toxicity, organism-based; settings: in vivo; summary of the method: as §6
Rattus norvegicus [39] = experiment: Anticonvulsant activity in Sprague-Dawley rat model of maximal electroshock-induced seizure assessed as suppression of tonic hind limb extension at 30 mg/kg, po measured at 1 hr post dose; format: functional, organism-based; summary of the method: as §5

In the case of `CC[C@@H](CO)NC(=O)COc1c(C)cccc1C`, the Activity (Mus musculus [1]) is reported as “inactive”, the Activity [2] is reported as “Non-Toxic” and the Activity (Mus musculus [3]) is reported as “inactive”. For the same molecule, the Activity (Mus musculus [4]) was “inactive”, the Activity (Mus musculus [5]) was “inactive” and the “inhibition (INH)” value (Salmonella typhimurium [6]) was 12%. For the same molecule, the Activity (Mus musculus [7]) was “inactive”, the Activity [8] was “Non-Toxic” and the Activity (Mus musculus [9]) was “inactive”. The Activity [10] was “Non-Toxic”, the Activity [11] was “Non-Toxic” and the Activity (Mus musculus [12]) was “inactive”. The Activity (Mus musculus [13]) was “inactive”, the “inhibition (INH)” value (Salmonella typhimurium [14]) was 24% and the Activity [15] was “Non-Toxic”. For the same molecule, the Activity (Mus musculus [16]) was “inactive”, the Activity (Mus musculus [17]) was “Active” and the “inhibition (INH)” value (Salmonella typhimurium [18]) was 28%. For the same molecule, the “inhibition (INH)” value (Salmonella typhimurium [19]) was 22%, the Activity index [20] was 0.7 to 1.7 and the Activity index [21] was 0.7 to 1.7. The Activity (Mus musculus [22]) was “inactive”, the Activity (Mus musculus [23]) was “inactive” and the “inhibition (INH)” value (Salmonella typhimurium [24]) was 43%. For the same molecule, the “inhibition (INH)” value (Salmonella typhimurium [25]) was 19%, the Activity index [26] was 0.7 to 1.7 and the “inhibition (INH)” value (Salmonella typhimurium [27]) was 34%. For the same molecule, the “inhibition (INH)” value (Salmonella typhimurium [28]) was 26%, the Activity (Mus musculus [29]) was “inactive” and the Activity [30] was “Toxic”. The Activity [31] was “Non-Toxic” and the Activity index [32] was 0.7 to 1.7.

With `Cc1cccc(C)c1OCC(=O)NC(C)CO` (configuration not stated) the Activity (Mus musculus [1]) was “inactive”, the Activity (Rattus norvegicus [33]) was “inactive” and the Activity [2] was “Non-Toxic”. For the same molecule, the Activity (Mus musculus [3]) was “inactive”, the Activity (Mus musculus [4]) was “inactive” and the Activity (Mus musculus [5]) was “inactive”. For the same molecule, the Activity [34] was “Non-Toxic”, the Activity (Mus musculus [7]) was “inactive” and the Activity [8] was “Non-Toxic”. For the same molecule, the Activity (Mus musculus [9]) was “inactive”, the Activity (Mus musculus [12]) was “inactive” and the Activity (Mus musculus [13]) was “inactive”. The Activity [15] was “Non-Toxic”, the Activity (Mus musculus [16]) was “inactive” and the Activity (Mus musculus [17]) was “Active”. The Activity [35] was “Non-Toxic”, the Activity [36] was “Non-Toxic” and the Activity [37] was “Non-Toxic”. For the same molecule, the Activity [38] was “Non-Toxic”, the Activity (Mus musculus [22]) was “inactive” and the Activity (Mus musculus [23]) was “inactive”. The Activity (Rattus norvegicus [39]) was “inactive”, the Activity (Mus musculus [29]) was “inactive” and the Activity [30] was “Toxic”. The Activity [31] was “Non-Toxic”.

Source: ChEMBL document CHEMBL4368872, “Synthesis and anticonvulsant activity of phenoxyacetyl derivatives of amines, including aminoalkanols and amino acids” (Medchemcomm, 2018)
